Ten compounds from ChEMBL document CHEMBL1128479, “Synthesis and structure-activity relationships of stilbene retinoid analogs substituted with heteroaromatic carboxylic acids” (J Med Chem, 1995) can be followed below.

Experiment [1] relates to HL-60. The experiment in a line: Transglutaminase activity in HL-60 cdm-1 cells. In kind it is functional, cell-based. The conditions noted are these: Homo sapiens. Put shortly: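 Log-phase cells in RPMI 1640 with insulin/transferrin/selenide were pretreated with 1.25% DMSO for 18 h, then resuspended with retinoid or 0.1% ethanol control for 24 h. Lysate Tgase was measured as Ca2+-dependent [3H]putrescine conjugation to N,N-dimethylcasein.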

Experiment [2] is filed under the species Mus musculus. The experiment is described as follows: Inhibition of tumor-promoter-induced ornithine decarboxylase in TPA-treated female hairless mice. It is filed as functional. Put shortly: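 Retinoids were applied dorsally in 100 μL acetone 1 h before TPA (40 nmol/mouse in acetone). Mice were killed 4 h later, epidermis scraped after 55 °C for 30 s, and homogenate supernatant assayed for ODC by 14CO2 release (benzethonium hydroxide trap). Activity was normalized to protein.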

The species named for experiment [3] is Mus musculus. The experiment is described as follows: In vitro inhibition of chondrogenesis in mouse embryo limb bud cells. In kind it is functional, cell-based. In outline:
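Micromass cultures of day 11 mouse embryo forelimb bud cells (trypsin-EDTA dissociated, 200 000 cells/spot) in Eagle's MEM + 10% FBS. Retinoids 0.01 ng/mL–10 μg/mL (0.03 nM–30 μM) were added 24 h after plating, with ethanol vehicle (<1%). Cultures ended at 96 h, formalin/cetylpyridinium fixed, and cartilage nodules counted by image scan. Four replicates per concentration; IC50 from logarithmic curve fit.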

For experiment [4], the target named is T1, Retinoic acid receptor RXR-alpha (Homo sapiens, UniProt P19793).
T1 sequence (P19793 whole entry): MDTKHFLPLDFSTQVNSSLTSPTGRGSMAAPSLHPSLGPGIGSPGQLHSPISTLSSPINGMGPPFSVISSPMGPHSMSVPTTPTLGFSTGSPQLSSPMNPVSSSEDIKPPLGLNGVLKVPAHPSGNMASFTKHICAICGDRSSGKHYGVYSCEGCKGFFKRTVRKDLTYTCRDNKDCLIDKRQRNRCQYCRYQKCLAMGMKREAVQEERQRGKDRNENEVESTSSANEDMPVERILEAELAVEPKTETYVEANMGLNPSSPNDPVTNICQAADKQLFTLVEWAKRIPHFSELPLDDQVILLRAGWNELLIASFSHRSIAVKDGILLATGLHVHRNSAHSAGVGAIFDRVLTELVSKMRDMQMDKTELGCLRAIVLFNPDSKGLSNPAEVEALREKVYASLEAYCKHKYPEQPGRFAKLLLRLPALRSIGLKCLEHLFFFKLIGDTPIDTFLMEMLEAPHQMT
The experiment is described as follows: Transcriptional activation of Retinoid X receptor RXR alpha.

The target in experiment [5] is T2, Retinoic acid receptor beta (Homo sapiens, UniProt P10826).
T2 sequence (P10826 whole entry): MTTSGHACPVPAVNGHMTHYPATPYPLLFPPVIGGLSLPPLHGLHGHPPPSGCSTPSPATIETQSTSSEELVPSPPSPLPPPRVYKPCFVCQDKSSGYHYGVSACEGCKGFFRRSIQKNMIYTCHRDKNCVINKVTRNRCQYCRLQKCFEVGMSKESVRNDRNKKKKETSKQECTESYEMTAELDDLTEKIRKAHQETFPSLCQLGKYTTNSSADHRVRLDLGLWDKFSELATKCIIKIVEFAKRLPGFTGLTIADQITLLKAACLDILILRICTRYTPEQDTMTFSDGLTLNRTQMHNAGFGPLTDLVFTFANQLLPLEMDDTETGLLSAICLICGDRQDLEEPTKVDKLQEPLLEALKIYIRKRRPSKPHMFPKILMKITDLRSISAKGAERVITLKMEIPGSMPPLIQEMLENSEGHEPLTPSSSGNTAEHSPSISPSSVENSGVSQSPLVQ
The experiment in a line: Transcriptional activation of Retinoic acid receptor RAR beta.

In experiment [6] the target is T3, Retinoic acid receptor alpha (Homo sapiens, UniProt P10276).
T3 sequence (P10276 whole entry): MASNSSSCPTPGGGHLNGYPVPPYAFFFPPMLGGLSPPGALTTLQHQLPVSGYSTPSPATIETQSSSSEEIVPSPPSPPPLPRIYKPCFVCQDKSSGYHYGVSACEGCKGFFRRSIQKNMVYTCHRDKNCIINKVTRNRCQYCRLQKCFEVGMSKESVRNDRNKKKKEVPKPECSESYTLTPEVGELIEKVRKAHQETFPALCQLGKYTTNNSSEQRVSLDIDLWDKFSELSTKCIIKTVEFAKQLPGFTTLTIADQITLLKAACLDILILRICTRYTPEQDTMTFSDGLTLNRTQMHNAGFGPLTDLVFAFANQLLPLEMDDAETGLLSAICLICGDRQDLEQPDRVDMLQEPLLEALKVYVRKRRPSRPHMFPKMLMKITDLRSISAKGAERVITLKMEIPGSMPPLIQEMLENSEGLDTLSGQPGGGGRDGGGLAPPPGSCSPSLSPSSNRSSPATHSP
The experiment in a line: Transcriptional activation of Retinoic acid receptor RAR alpha.

In experiment [7] the target is T4, Retinoic acid receptor gamma (Homo sapiens, UniProt P13631).
T4 sequence (P13631 whole entry): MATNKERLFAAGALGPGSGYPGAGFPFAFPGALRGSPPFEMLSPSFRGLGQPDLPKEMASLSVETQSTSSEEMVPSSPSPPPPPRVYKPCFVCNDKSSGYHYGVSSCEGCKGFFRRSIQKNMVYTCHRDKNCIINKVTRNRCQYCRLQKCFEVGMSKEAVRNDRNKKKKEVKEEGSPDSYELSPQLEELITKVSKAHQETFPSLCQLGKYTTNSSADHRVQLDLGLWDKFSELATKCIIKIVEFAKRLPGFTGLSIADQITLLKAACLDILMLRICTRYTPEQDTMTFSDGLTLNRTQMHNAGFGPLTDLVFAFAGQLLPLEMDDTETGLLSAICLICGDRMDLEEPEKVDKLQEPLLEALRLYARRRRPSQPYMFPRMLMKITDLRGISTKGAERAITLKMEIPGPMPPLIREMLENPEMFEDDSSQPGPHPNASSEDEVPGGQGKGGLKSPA
The experiment in a line: Transcriptional activation of Retinoic acid receptor RAR gamma.

pEC50, pIC50: −log10 of the molar value.

Take `C/C(=C\c1ccc(C(=O)O)cc1)c1cc2c(cc1C)C(C)(C)CCC2(C)C`: the pEC50 in experiment [1] is 8.00. Besides, in experiment [2], the IC80 worked out at 1.2 nmol. Moreover, the pIC50 in experiment [3] was 8.10.

In experiment [1], `CC1=C(/C=C/C(C)=C\C=C\C(C)=C\C(=O)O)C(C)(C)CCC1` [ALITRETINOIN] had a negative-log EC50 (pEC50) of 8.70. In experiment [2], this compound gave an IC80 of 3.6 nmol. The negative-log IC50 (pIC50) in experiment [3] is 7.24.

`CC1=C(/C=C/C(C)=C/C=C/C(C)=C/C(=O)O)C(C)(C)CCC1` [TRETINOIN] showed a negative-log EC50 (pEC50) in experiment [1] of 8.30. The IC80 in experiment [2] worked out at 1.4 nmol. Further, in experiment [3], the pIC50 was 7.51.

`C/C(=C\c1ccc(C(=O)O)cc1)c1ccc2c(c1)C(C)(C)CCC2(C)C`: the pEC50 is below 6.00 in experiment [1] and below 5.00 in experiment [4]. This compound also had an IC80 in experiment [2] of 0.08 nmol. In experiment [3], this compound had a pIC50 of 10.22.

As for `C/C(=C\c1ccc(C(=O)O)cn1)c1cc2c(cc1C)C(C)(C)CCC2(C)C`, the negative-log EC50 (pEC50) was 7.68 in experiment [5], 5.57 in experiment [6], 6.98 in experiment [4] and 6.43 in experiment [7].

Regarding `C/C(=C\c1cc(C(=O)O)cs1)c1cc2c(cc1C)C(C)(C)CCC2(C)C`, the negative logarithm of the EC50 (pEC50) in experiment [1] was 7.70; in experiment [5] it was below 5.00; in experiment [6], below 5.00; in experiment [4], 6.70; in experiment [7], below 5.00. This compound had an IC80 in experiment [2] above 300 nmol. In experiment [3], this compound gave a negative logarithm of the IC50 (pIC50) of 7.20.

`C/C(=C\c1ccc(C(=O)O)o1)c1cc2c(cc1C)C(C)(C)CCC2(C)C`: the pEC50 in experiment [5] was below 5.00; in experiment [6], below 5.00; in experiment [4], 6.23; in experiment [7], below 5.00.

On to `C/C(=C\c1ccc(C(=O)O)s1)c1cc2c(cc1C)C(C)(C)CCC2(C)C`, for which the pEC50 in experiment [1] was 8.30; in experiment [5], 7.64; in experiment [6] it was below 5.00; in experiment [4], 7.96; in experiment [7], 7.43. In experiment [2], this compound gave an IC80 of 5.4 nmol. Moreover, the negative logarithm of the IC50 (pIC50) in experiment [3] is 7.82.

As to `C/C(=C\c1cccc(C(=O)O)c1)c1cc2c(cc1C)C(C)(C)CCC2(C)C`, the pEC50 in experiment [5], in experiment [6], in experiment [4] and in experiment [7] was below 5.00 throughout.

`C/C(=C\c1csc(C(=O)O)c1)c1cc2c(cc1C)C(C)(C)CCC2(C)C`: the pEC50 in experiment [5] is 5.97; in experiment [6], below 5.00; in experiment [4], 6.95; in experiment [7], below 5.00.
